In the library only some 1.3% were active in any assay of this set; here they are far more common.
DDE Tn6 FP inh = disrupts Tn6 cyclic peptide binding to fibrin D-Dimer-E complex; hit rate 0.21% among 370,000; inhibition, % at 8.3 µM; Fibrin DD(E) TRITC-Tn6 fluorescence polarization displacement; AID 720509;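 active = inhibition above a per-campaign cutoff: mean of compounds within control limits plus 3 SD, cut at about 15% in these data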
Target sequence (P02675 whole entry, looked up): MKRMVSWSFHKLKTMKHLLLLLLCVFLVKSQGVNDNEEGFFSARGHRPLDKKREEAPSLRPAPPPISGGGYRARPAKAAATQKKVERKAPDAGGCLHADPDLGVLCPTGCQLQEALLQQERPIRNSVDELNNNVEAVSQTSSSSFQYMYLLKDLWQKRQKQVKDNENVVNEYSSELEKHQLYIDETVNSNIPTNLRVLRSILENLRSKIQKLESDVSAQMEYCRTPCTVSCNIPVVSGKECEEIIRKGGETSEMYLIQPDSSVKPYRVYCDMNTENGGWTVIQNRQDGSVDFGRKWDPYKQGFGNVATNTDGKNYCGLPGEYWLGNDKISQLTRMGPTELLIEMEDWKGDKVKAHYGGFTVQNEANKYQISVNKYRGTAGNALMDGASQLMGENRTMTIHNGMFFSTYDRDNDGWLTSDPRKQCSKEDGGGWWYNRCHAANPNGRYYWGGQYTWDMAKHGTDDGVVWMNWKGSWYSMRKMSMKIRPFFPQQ
CRFR2-BP ag = CRF-BP/CRF-R2 complex agonism; HEK293 CRF-R2/CRF-BP, calcium dye fluorescence (FLIPR); percent of saturating CRF peptide response; activation, % at 13.2 µM; hit rate 0.46% among 350,000;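 active = activation of at least 50%, plus an integration ratio under a set limit after plate pattern correction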
CRFBP-R2 block = antagonists of CRF-binding protein/CRF-R2 receptor complex. HEK293 CRF-R2/CRF-BP, CRF-induced calcium fluorescence. inhibition, % at 11.8 µM. hit rate 0.59% among 350,000. AID 588475;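 active = inhibition of the ligand-induced calcium signal above about 50% at the single tested concentration, limit read from the data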
DDE Tn7 FP inh = disrupts Tn7 cyclic peptide binding to fibrin D-Dimer-E complex | FP displacement of FITC-Tn7 peptide from fibrin DD(E); 0% = median of compound wells per plate | inhibition, % at 8.3 µM | hit rate 0.13% among 370,000 | AID 720508;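 active = inhibition above the mean of compounds falling within the control limits plus 3 SD of them, cut at about 14% in these data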
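Test system – human fibrin DD(E) · Times – 10 min preincubation, 3 h with tracer, room temperature · Detection – fluorescence polarization of the labelled Tn7 tracer · Measure – percent inhibition normalized to high-control wells · Benchmarks – high control wells with 10 µM unlabelled Aha-Tn7 peptide (full inhibition) · Repeats – singlicate testing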
Tn6 DDE ctr = DD(E)-Tn6 binding inhibition, counter-screen. hit rate 2% among 680. AID 720621. shares compounds with DDE Tn6 FP inh. inhibition, % at 8.3 µM. Fibrin DD(E), TRITC-Tn6 fluorescence polarization displacement; 0% = median of compound wells, not DMSO;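 active = inhibition above the mean of test compounds lying between the control limits plus 3 SD of those, cut at about 14% in these data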
Tn6 DDE conf = confirmation of inhibitors of Tn6 binding to human fibrin DD(E); inhibition, % at 8.3 µM; FP displacement of TRITC-Tn6 peptide from DD(E); 0% = per-plate median of test wells; shares compounds with DDE Tn6 FP inh; hit rate 10% among 680;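 active = inhibition above the mean of compounds lying within the control limits plus 3 SD, cut at about 16% in these data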
Each line names hits and unclear results; the compound was inactive in the other large screens (follow-up assays come after a bar, where shown).

O=c1ccc2c(-c3ccccc3)c3ccc(O)cc3oc-2c1	DDE Tn6 FP inh 68.1, CRFR2-BP ag 177.8 | Tn6 DDE ctr 53.3 | Tn6 DDE conf 38.2
COC(=O)Cn1c(=O)c2c(nc3n2CC(C)CN3Cc2ccccc2)n(C)c1=O (stereo not given)	none
CC(C)(C)n1nc2c(c1NC(=O)COc1ccc(F)cc1)CS(=O)(=O)C2	DDE Tn6 FP inh 15.9 | Tn6 DDE ctr inactive | Tn6 DDE conf inactive
COc1ccc(OC)c(/C=N/n2c(-c3n[nH]c4c3CCC4)n[nH]c2=S)c1	none
COC(=O)c1cc(C(=O)OCC(=O)NC2CCCCCCC2)cc([N+](=O)[O-])c1	DDE Tn6 FP inh 16.6 | Tn6 DDE ctr inactive | Tn6 DDE conf inactive
CC(Oc1ccc2c(c1)c1ccnc3c4ccccc4c(=O)n2c13)C(=O)NCCN1CCOCC1 (stereo not given)	DDE Tn6 FP inh 35.6 | Tn6 DDE ctr inactive | Tn6 DDE conf inactive
COC(=O)c1ccc2c(c1)C(C)(C)C(/C=C/c1ccc(OC)c(OC)c1OC)=[N+]2C	DDE Tn6 FP inh 129.5 | Tn6 DDE ctr inactive | Tn6 DDE conf inactive
CN(Cc1ccc(F)cc1)C(=O)C(c1ccccc1)c1ccccc1	none
C#Cc1ccc(CN2CCCC(C(=O)Nc3ccccc3Oc3cccnc3)C2)cc1 (stereo not given)	none
Cn1c(N)c(S(=O)(=O)N2CCN(c3cccc(Cl)c3)CC2)c(=O)n(C)c1=O	DDE Tn6 FP inh 15.9 | Tn6 DDE ctr inactive | Tn6 DDE conf inactive
COC(=O)CCC(=O)OC1(C)C(=O)C=C2C=C(C3CC3)N(C3CCCC3)C=C2C1=O (stereo not given)	DDE Tn6 FP inh 20 | Tn6 DDE ctr inactive | Tn6 DDE conf inactive
CC(C)CNc1ccc2c(c1)OC[C@@H](CC(C)C)NS2(=O)=O	none (no result: CRFR2-BP ag, CRFBP-R2 block)
COc1ccc(C(CNC(=O)C(=O)NC2CCCCC2)N2CCN(C)CC2)cc1 (stereo not given)	DDE Tn6 FP inh 15.9 | Tn6 DDE ctr inactive | Tn6 DDE conf inactive
COc1ccc(C(CNC(=O)c2ccc(S(=O)(=O)N(C)C)cc2)N(C)C)cc1 (stereo not given)	none
CN(C)c1ccc2nc3c(=O)[nH]c(=O)nc-3n(CC(O)C(O)C(O)CO)c2c1 (stereo not given)	DDE Tn6 FP inh 73 | Tn6 DDE ctr inactive | Tn6 DDE conf inactive
COC(=O)c1cc(-c2cnc(OC)nc2OC)c(=O)n2c1CCC2	none (no result: CRFR2-BP ag, CRFBP-R2 block)
O=C(NC(c1ccccc1)c1ccccc1)N1CCOCC1	DDE Tn6 FP inh 16 | Tn6 DDE ctr inactive | Tn6 DDE conf inactive
CCOc1ccc(S(=O)(=O)Nc2ccc(C(=O)N3CC(C)OC(C)C3)cc2)cc1 (stereo not given)	none
Cc1cc(Br)ccc1SCC(=O)OCC(=O)NCc1ccco1	DDE Tn6 FP inh 15 | Tn6 DDE ctr inactive | Tn6 DDE conf inactive
Cc1ccc(NC(=O)CCC(=O)c2cccs2)c(Br)c1	none
O=C(NCC(c1ccco1)N1CCCC1)c1ccc(S(=O)(=O)Nc2ccc(F)cc2)cc1 (stereo not given)	none
CCc1csc(N2[C@H](CN(CCOC)S(=O)(=O)c3ccccc3[N+](=O)[O-])[C@H](c3ccccc3)[C@@H]2CO)n1	none (no result: CRFR2-BP ag, CRFBP-R2 block)
COc1ccc(CNC2CCC23CCC(C)CC3)cc1OC (stereo not given)	none (no result: CRFR2-BP ag, CRFBP-R2 block)
CCCCNc1c(-c2ccccn2)nc2nc(C)cc(C)n12	none (no result: CRFR2-BP ag, CRFBP-R2 block)
CN(C)CCCC1Sc2ccccc2Sc2ccccc21 (stereo not given)	none
O=C(CC1SC(=Nc2ccc(OC(F)F)cc2)N(CCC2=CCCCC2)C1=O)Nc1ccccc1F (stereo not given)	none
O=C(COC(=O)CCCCCN=C1NS(=O)(=O)c2ccccc21)Nc1ccc(Cl)c(Cl)c1	DDE Tn6 FP inh 29 | Tn6 DDE ctr inactive | Tn6 DDE conf inactive
CCn1c(SCC(=O)Nc2ccccc2-c2ccccc2)nnc1-c1ccc(C)cc1	none (no result: CRFR2-BP ag, CRFBP-R2 block)
CCCCC1=CC2=CC(=O)C(C)(OC(=O)CC)C(=O)C2=CO1 (stereo not given)	DDE Tn6 FP inh 18 | Tn6 DDE ctr inactive | Tn6 DDE conf inactive
CN(C)c1cccc(O)c1	DDE Tn6 FP inh 34.0 | Tn6 DDE ctr inactive | Tn6 DDE conf inactive
Cc1ccc(Cn2ccsc2=NC(=O)COC(=O)c2ccc(NC(=O)CC#N)cc2)cc1	DDE Tn6 FP inh 16.1 | Tn6 DDE ctr inactive | Tn6 DDE conf inactive
CCOC(=O)[C@]12CCCCC/C=C\1N(CCc1ccc(Cl)cc1)C(=O)[C@H]2CC(=O)NCc1ccc(C)o1	none (no result: CRFR2-BP ag, CRFBP-R2 block)
CCN(CC)c1ccc(/C=C/c2cc(-c3ccccc3)c3ccccc3n2)cc1	DDE Tn6 FP inh 17, CRFR2-BP ag 67 | Tn6 DDE ctr inactive | Tn6 DDE conf inactive
CC(C)=CCCC1=CC[C@H]2[C@@H](C1)C(C(C)C)=CC(=O)[C@@]2(C)O	none (no result: CRFR2-BP ag, CRFBP-R2 block)
CCCC(NC(=O)CNC(=O)C(C)(C)C)C(=O)O (stereo not given)	DDE Tn6 FP inh 15.6 | Tn6 DDE ctr inactive | Tn6 DDE conf inactive
CCOc1cccc(NC(=O)C2CCCN(S(=O)(=O)c3ccc(-n4cnnn4)cc3)C2)c1 (stereo not given)	none
CCn1c(CSc2nnc(-c3ccncc3)n2CCOC)nc2cc(C(=O)O)ccc21	DDE Tn6 FP inh 19 | Tn6 DDE ctr inactive | Tn6 DDE conf 47
O=C(c1cc2ccccc2o1)N1CCCC1	DDE Tn6 FP inh 17 | Tn6 DDE ctr inactive | Tn6 DDE conf inactive
N#C/C(=C/C1=C(N2CCOCC2)C(=C/c2ccc(Cl)cc2Cl)/CC1)C(=O)Nc1ccccc1F	DDE Tn6 FP inh 156.4 | Tn6 DDE ctr inactive | Tn6 DDE conf inactive
CSc1cccc(NC(=O)NCc2cccc(CNC(=O)Nc3cccc(SC)c3)c2)c1	DDE Tn6 FP inh 27.0 | Tn6 DDE ctr inactive | Tn6 DDE conf inactive
O=C(NC1CCCCN(Cc2ccc(Cl)cc2)C1=O)c1ccc(F)cc1 (stereo not given)	none (no result: CRFR2-BP ag, CRFBP-R2 block)
CN(C)N1C(N)=C(C#N)C(c2cccc(Cl)c2)C2=C1CCCC2=O (stereo not given)	none
CN(C)N1C(N)=C(C#N)C(c2ccc3c(c2)OCO3)C2=C1CCCC2=O (stereo not given)	DDE Tn6 FP inh 15 | Tn6 DDE ctr inactive | Tn6 DDE conf inactive
O=C(CSc1nnc(SCc2cccc3ccccc23)s1)Nc1ccc(S(=O)(=O)Nc2nccs2)cc1	DDE Tn6 FP inh 22 (no result: CRFR2-BP ag, CRFBP-R2 block) | Tn6 DDE ctr inactive | Tn6 DDE conf 17
CCn1c(CSc2n[nH]c(N)n2)nc2cc(C(=O)O)ccc21	DDE Tn6 FP inh 29 | Tn6 DDE ctr inactive | Tn6 DDE conf 22
Cc1ccccc1NC(=O)C1CCCN1S(=O)(=O)c1cccnc1 (stereo not given)	none (no result: CRFR2-BP ag, CRFBP-R2 block)
COc1ccc(C(CCN(Cc2ccc(OC)c(OC)c2)C(C)=O)c2ccccc2)cc1 (stereo not given)	none

Bioassay records: PubChem, several laboratories
